Tests used:
[1] = test system: NF-κB reporter in 293T cells expressing MALT1 C464A; assay: NF-κB reporter assay, PMA/ionomycin, BCL10 + MALT1 C464A; format: cell-based; conditions: 2 µM pretreatment 30 min, PMA/ionomycin 2 hr
[2] = molecular target: paracaspase domain of MALT1 (residues 329–728) (Homo sapiens, UniProt Q9UDY8); assay: HSQC NMR binding
HBL-1 cells [3] = assay: Recovery of cells after a single dose; format: cell-based, human; conditions: 0.2 µM dose level
[4] = test system: ABC-DLBCL cell lines HBL-1 and TMD8; assay: Caspase-3/7 cleavage assay; format: cell-based, human
Summary of the method: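 Caspase-3/7 cleavage assay run within 48 hr of exposure to increasing concentrations of test compound.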

HBL-1 and TMD8 cells = assay: Trypan blue cell number and Annexin V+ DAPI− apoptosis time course, 14 days; format: cell-based, human; conditions: treated daily at GI25 and GI50, 14 days
Summary of the method: (§1)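 Cell lines were dosed with test compound every 24 hr. Every 48 hr for 14 days, cells were counted by trypan blue exclusion and apoptosis was measured as Annexin V+ DAPI− by flow cytometry. Cell number is expressed as % of vehicle at each time point.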

[5] = test system: HBL-1, TMD8, and OCI-Ly10; assay: CFSE dilution proliferation assay; format: cell-based, human; conditions: increasing concentrations, 48, 72, and 96 hr
Summary of the method: (§2)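 Cells were exposed to increasing concentrations of test compound, and CFSE dilution was read by flow cytometry at 48, 72 and 96 hr. 2 × 10^4 cells were acquired per sample, and DAPI staining was used to gate viable cells for analysis.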

U2932 cells = assay: Growth inhibition, ATP-based luminescent assay; format: cell-based, human; conditions: 48 hr
Summary of the method: (§3)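 Cells received a single dose of test compound over a concentration range and proliferation was read at 48 hr by luminescent ATP quantification. Luminescence was converted to cell number using per-line standard curves built from trypan blue counts. Viability was normalised to controls and expressed as 1 − fractional viability, and GI25/GI50 were fitted. Experiments were run three times in triplicate.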

OCI-Ly10 cells = assay: Growth inhibition, ATP-based luminescent assay; format: cell-based, human; conditions: 48 hr
Summary of the method: as §3

[6] = test system: MALT1-mediated cleavage of CYLD in HBL-1 cells; assay: MALT1 cleavage of CYLD, western blotting and densitometry; format: cell-based, human
caspase-8 = caspase-8 (Homo sapiens, UniProt Q14790); assay: Caspase selectivity; format: biochemical
caspase-3/7 activity = assay: Cell-based caspase-3/7 activity and apoptosis inhibition; conditions: at concentrations that suppress MALT1
HBL-1 cells [7] = assay: BrdU incorporation-DAPI cell cycle; format: cell-based, human; conditions: 24 and 48 hr
Summary of the method: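 HBL-1 cells were treated with test compound for 24 and 48 hr, then pulse-labelled with BrdU and co-stained with DAPI. Cell-cycle phases (S, G1-0, sub-G0) were read by flow cytometry. Data are mean ± SD of two independent experiments.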

[8] = test system: nuclear c-REL and p65 in HBL-1 and TMD8 cells; assay: Western blots for c-REL and p65 in nuclear extracts; format: cell-based, human; conditions: 24 hr, 200 nM for HBL-1 and 500 nM for TMD8
Summary of the method: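 Nuclear extracts were prepared from HBL-1 cells (200 nM test compound) and TMD8 cells (500 nM) after 24 hr treatment and immunoblotted for c-REL and p65.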

TMD8 cells = assay: Growth inhibition, ATP-based luminescent assay; format: cell-based, human
Summary of the method: as §3

[9] = test system: NF-κB reporter activity in HBL-1 cells; assay: NF-κB reporter assay in HBL-1; format: cell-based, human; conditions: 200 nM
Summary of the method: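 NF-κB luciferase reporter in HBL-1 cells treated with 200 nM test compound, 50 µM Z-VRPR-FMK or vehicle for 8 and 24 hr. Activity is given as % of vehicle, normalised to an internal control. Statistics used ANOVA with Bonferroni post-test.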

caspase-3 = caspase-3 (Homo sapiens, UniProt P42574); assay: Caspase selectivity; format: biochemical
[10] = molecular target: LZ-MALT1 (recombinant MALT1 (340–789) fused with a leucine zipper dimerization motif) (Homo sapiens, UniProt Q9UDY8); assay: LZ-MALT1 fluorescence activity assay; format: biochemical; conditions: preincubation with compound before Ac-LRSR-AMC
Summary of the method: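 Recombinant MALT1 (340–789) fused to a leucine zipper dimerization motif was preincubated with test compound (0–25 µM) for 5–90 min. Ac-LRSR-AMC substrate was then added, and AMC release was read by fluorescence at 360 nm excitation and 465 nm emission. Percent inhibition was normalized and plotted against preincubation time.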

[11] = test system: NF-κB reporter in 293T cells expressing MALT1 WT; assay: NF-κB reporter assay, PMA/ionomycin, BCL10 + MALT1 WT; format: cell-based; conditions: 2 µM pretreatment 30 min, PMA/ionomycin 2 hr
[12] = test system: GCB-DLBCL cell lines (OCI-Ly7 and OCI-Ly1); assay: Growth inhibition, ATP-based luminescent assay; format: cell-based, human; conditions: 48 hr
Summary of the method: as §3

HLY-1 cells = assay: Growth inhibition, ATP-based luminescent assay; format: cell-based, human; conditions: 48 hr
Summary of the method: as §3

C57BL/6 mice = assay: Toxicity in mice; format: in vivo
caspase-9 = caspase-9 (Homo sapiens, UniProt P55211); assay: Caspase selectivity; format: biochemical
[13] = molecular target: MALT1 active site mutant C464A (Homo sapiens, UniProt Q9UDY8, C464A); assay: LC-MS covalent modification, mutant; format: binding
[14] = test system: ABC-DLBCL cell lines HBL-1 and TMD8, GCB-DLBCL cell line OCI-Ly1; parameters: species or system human; conditions: 48 hr, cell-based assays
Summary of the method: as §3

HBL-1 cells [15] = assay: Intracellular concentration by LC-MS; format: in vitro ADME, human
Summary of the method: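 HBL-1 cells were exposed to 0.02, 0.2 or 2 µM test compound for 2 hr, washed three times, and intracellular compound was quantified by LC-MS. For free-drug kinetics, cells at 0.2 µM were sampled at 30 min and at 2, 6, 12, 24 and 48 hr.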

OCI-Ly1 = assay: CFSE dilution proliferation assay; format: cell-based, human; conditions: increasing concentrations, 48, 72, and 96 hr
Summary of the method: as §2

[16] = test system: Z-VRPR-FMK signature genes in HBL-1 and TMD8 cell lines; assay: Gene expression profiling, GSEA; format: cell-based, human; conditions: GI50 concentrations (HBL-1 200 nM; TMD8 500 nM), 8 hr
OCI-Ly3 cells = assay: Growth inhibition, ATP-based luminescent assay; format: cell-based, human; conditions: 48 hr
Summary of the method: as §3

[17] = molecular target: MALT1 paracaspase domain (329–728) (Homo sapiens, UniProt Q9UDY8); assay: LC-MS covalent modification; format: binding
OCI-Ly1 cells = assay: Trypan blue cell number and Annexin V+ DAPI− apoptosis time course, 14 days; format: cell-based, human; conditions: treated daily at the doses used for TMD8, 14 days
Summary of the method: as §1

HBL-1 xenografts = assay: HBL-1 xenograft in NOD-SCID mice; format: in vivo; conditions: IP 25 mg/kg/day, 14 injections
Summary of the method: (§4)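 Eight-week-old male NOD-SCID (NOD.CB17-Prkdcscid/J) mice received 10^7 low-passage cells subcutaneously in 50% Matrigel in the right flank. At an average tumour size of 120 mm3, mice were randomised to test compound 25 mg/kg/day IP or vehicle (5% DMSO) for 14 consecutive days and sacrificed 24 hr after the 14th injection. Caliper volume, (smallest diameter² × largest)/2, was taken three times weekly. Ki-67 IHC was counted per high-power field.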

TMD8 xenografts = assay: TMD8 xenograft in NOD-SCID mice; format: in vivo; conditions: IP 25 mg/kg/day, 14 injections
Summary of the method: as §4

[18] = test system: MALT1 substrate cleavage in HBL-1 and TMD8 cell lines; assay: Cleavage of MALT1 substrates A20, BCL10, RELB, western blot with MG-132; format: cell-based, human; conditions: 2 µM, 30 min, then 5 µM MG-132 for 1 or 2 hr
Summary of the method: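 HBL-1 and TMD8 cells were pretreated for 30 min with 2 µM test compound or vehicle. Proteasome inhibitor MG-132 (5 µM) was then added for a further 1 or 2 hr so that cleaved substrate forms could accumulate. Western blots were probed for A20, RELB and BCL10, and cleavage products were identified by band position.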

HBL-1 cells [19] = assay: Growth inhibition, ATP-based luminescent assay; format: cell-based, human
Summary of the method: as §3

OCI-Ly1 xenografts = assay: OCI-Ly1 xenograft in NOD-SCID mice; format: in vivo; conditions: IP 25 mg/kg/day, 14 injections
Summary of the method: as §4

[20] = test system: primary human non-GCB DLBCL cells; assay: Primary human DLBCL ex vivo viability, trypan blue; format: cell-based; conditions: 0.8 µM, 48 hr
Summary of the method: (§5)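 Single-cell suspensions came from lymph-node biopsies of five DLBCL patients, prepared by physical disruption and density-gradient separation. GCB versus non-GCB status was assigned by Hans-criteria IHC. Cells were cultured in RPMI with 20% FBS and antibiotics and exposed to 0.8 µM test compound (1 µM for one patient) or DMSO in quadruplicate for 48 hr. Cell number and viability were counted by trypan blue and normalised to vehicle.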

[21] = test system: primary human GCB DLBCL cells; assay: Primary human DLBCL ex vivo viability, trypan blue; format: cell-based; conditions: 0.8 µM, 48 hr
Summary of the method: as §5

[22] = test system: nuclear c-REL in HBL-1 cells; assay: c-REL flow cytometry of whole cells or isolated nuclei; format: cell-based, human; conditions: 200 nM MI-2 or 50 µM Z-VRPR-FMK, 24 hr
Summary of the method: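 HBL-1 cells were exposed for 24 hr to 200 nM test compound, to 50 µM Z-VRPR-FMK as positive control, or to vehicle. c-REL was then measured by flow cytometry in whole cells and in isolated nuclei.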

caspase-8, sequence (Q14790 217-374 limits assumed): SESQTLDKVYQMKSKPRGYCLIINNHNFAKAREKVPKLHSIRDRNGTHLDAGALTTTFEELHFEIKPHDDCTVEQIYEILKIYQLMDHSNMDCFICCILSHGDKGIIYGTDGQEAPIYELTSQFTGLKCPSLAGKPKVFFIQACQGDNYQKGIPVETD
caspase-8, sequence (Q14790 385-479 limits assumed): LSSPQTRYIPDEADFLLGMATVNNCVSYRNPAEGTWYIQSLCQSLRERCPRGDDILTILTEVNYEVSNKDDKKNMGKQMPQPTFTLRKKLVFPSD
caspase-9, sequence (P55211 whole entry, species assumed): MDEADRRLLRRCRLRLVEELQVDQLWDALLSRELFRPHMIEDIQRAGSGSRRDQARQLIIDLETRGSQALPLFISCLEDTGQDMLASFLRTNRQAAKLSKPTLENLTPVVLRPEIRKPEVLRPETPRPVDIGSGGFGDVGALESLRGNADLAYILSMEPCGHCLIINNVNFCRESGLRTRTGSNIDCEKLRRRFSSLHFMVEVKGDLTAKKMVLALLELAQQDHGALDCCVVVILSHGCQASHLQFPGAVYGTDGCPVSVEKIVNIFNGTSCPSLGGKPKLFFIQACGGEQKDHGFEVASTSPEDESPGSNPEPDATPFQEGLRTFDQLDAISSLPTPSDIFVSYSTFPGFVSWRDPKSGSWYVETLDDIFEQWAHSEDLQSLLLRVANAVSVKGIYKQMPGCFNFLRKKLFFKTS
caspase-3, sequence (P42574 29-175 limits assumed, species assumed): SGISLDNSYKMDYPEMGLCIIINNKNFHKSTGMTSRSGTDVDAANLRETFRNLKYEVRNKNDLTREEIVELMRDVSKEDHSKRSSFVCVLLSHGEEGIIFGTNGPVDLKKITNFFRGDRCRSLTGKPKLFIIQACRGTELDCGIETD
caspase-3, sequence (P42574 176-277 limits assumed, species assumed): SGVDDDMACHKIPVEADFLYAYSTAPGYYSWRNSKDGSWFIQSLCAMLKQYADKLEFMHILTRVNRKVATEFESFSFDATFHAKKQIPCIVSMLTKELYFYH

COCCOc1nc(-c2ccc(Cl)c(Cl)c2)n(-c2ccc(NC(=O)CCl)cc2)n1 [MI-2]
NF-κB induction by PMA/ionomycin [1]: did not significantly affect | binding by HSQC NMR [2]: robust interaction | recovery of cells (HBL-1 cells [3]): only started to become evident after 48 hr | apoptosis (caspase-3/7 cleavage) [4]: dose-dependent apoptosis within 48 hr | cell number and apoptosis (HBL-1 and TMD8 cells): profoundly suppressed | proliferation (CFSE dilution) [5]: substantially inhibited proliferation | growth inhibition (U2932 cells; U2932, single dose): resistant | GI50 (OCI-Ly10 cells; OCI-Ly10, single dose): 400 nM | inhibition of MALT1 cleavage of CYLD ([6]; HBL-1, 5 µM for 8 hr, Z-VRPR-FMK 50 µM positive control): most potent compound | MALT1-mediated cleavage of CYLD ([6]; HBL-1, increasing concentrations, 24 hr): dose-dependent decrease in MALT1-mediated cleavage | activity against caspase-8 (caspase-8): little activity | inhibition of caspase-3/7 activity or apoptosis in cell-based assays (caspase-3/7 activity): did not inhibit | cell cycle (BrdU-DAPI) (HBL-1 cells [7]): dose-dependent decrease in S phase | nuclear c-REL (western blot) [8]: clear reduction of nuclear c-REL | nuclear p65 levels (western blot) [8]: did not affect p65 levels | GI50 (TMD8 cells; TMD8): 500 nM | reduction in NF-κB reporter activity ([9]; 8 hr): 20% | reduction in NF-κB reporter activity ([9]; 24 hr): 50% | activity against caspase-3 (caspase-3): little activity | inhibition reached [10]: ~100% | NF-κB induction by PMA/ionomycin [11]: significantly inhibited NF-κB induction | growth inhibition ([12]; two GCB-DLBCL cell lines, single dose): resistant | growth inhibition (HLY-1 cells; HLY-1, single dose): resistant | Complete peripheral blood counts, biochemistry, and liver function tests (C57BL/6 mice; daily IP 25 mg/kg over 14 days): normal | toxicity 1: physical indicators of sickness (C57BL/6 mice; daily IP, increasing doses 0.05 to 25 mg/kg over 10 days, cumulative 51.1 mg/kg): no evidence of lethargy, weight loss | activity against caspase-9 (caspase-9): little activity | covalent binding by LC-MS [13]: markedly reduced covalent binding | 25% growth-inhibitory concentration (GI25) [14]: high-nanomolar range | intracellular concentration (HBL-1 cells [15]; HBL-1, 0.2 µM, 2 hr): 5 µM | free intracellular drug (HBL-1 cells [15]; HBL-1, 0.2 µM, by 12 hr): virtually no detectable free MI-2 | increase in intracellular concentration (HBL-1 cells [15]; HBL-1 exposed to 0.02, 0.2, or 2 µM for 2 hr, washed three times): 18- to 30 fold | proliferation (CFSE dilution) (OCI-Ly1): did not affect OCI-Ly1 | enrichment of Z-VRPR-FMK signature (GSEA) [16]: significantly enriched among genes downregulated after MI-2 treatment | GI50 (OCI-Ly3 cells; OCI-Ly3, single dose): 400 nM | covalent binding by LC-MS [17]: can bind covalently to MALT1 | cell number and apoptosis (OCI-Ly1 cells): no effect on OCI-Ly1 cells | apoptotic cells (TUNEL) relative to vehicle (HBL-1 xenografts): significant increase in apoptotic cells | c-REL nuclear protein in tumor sections (HBL-1 xenografts): reduced c-REL nuclear protein | proliferation (Ki-67 staining) compared to vehicle (HBL-1 xenografts): significant decrease in proliferation | tumor growth versus vehicle (HBL-1 xenografts): profoundly suppressed the growth | apoptotic cells (TUNEL) relative to vehicle (TMD8 xenografts): significant increase in apoptotic cells | proliferation (Ki-67 staining) compared to vehicle (TMD8 xenografts): significant decrease in proliferation | tumor growth versus vehicle (TMD8 xenografts): profoundly suppressed the growth | cleavage of A20, BCL10, and RELB [18]: diminished the abundance of cleaved forms and/or increased the abundance of full-length proteins | GI50 (HBL-1 cells [19]; HBL-1): 200 nM | apoptotic cells (TUNEL) relative to vehicle (OCI-Ly1 xenografts): not in OCI-Ly1 xenografts | proliferation (Ki-67 staining) compared to vehicle (OCI-Ly1 xenografts): no difference | tumor growth versus vehicle (OCI-Ly1 xenografts): no effect on the growth | response of primary cases (cell number and viability) [20]: two of the non-GCB cases responded | response of primary cases (cell number and viability) [21]: none of the GCBs did | nuclear c-REL (flow cytometry) [22]: reduced nuclear c-REL to a similar extent

Z-VRPR-FMK [reference compound]
response of proliferation (U2932 cells; 50 µM): relatively little response | response of proliferation (OCI-Ly10 cells; 50 µM): inhibition of proliferation | response of proliferation (TMD8 cells; 50 µM, 48 hr): inhibition of proliferation | response of proliferation ([12]; 50 µM): did not respond | response of proliferation (HLY-1 cells; 50 µM): relatively little response | response of proliferation (OCI-Ly3 cells; 50 µM): inhibition of proliferation | response of proliferation (HBL-1 cells [19]; 50 µM, 48 hr): inhibition of proliferation | nuclear c-REL (flow cytometry) [22]: reduced nuclear c-REL to a similar extent

Source: PMC3984478 (Cancer cell, 2012)
